Converted amounts (≈) assume the structure as drawn. The source made the active and inactive calls. Where a SMILES comes first, the peptide text is derived from it. Bridges are numbered along the chain shown (N, C = ends). [ ]: non-standard residue; d: D form. Dab = NCC[C@H](N)C(=O)O
Tests used:
[1] = Aqueous solubility of the compound by nephlometric method; type: physicochemical
Outline: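 Maximum solubility in water, measured by nephelometry.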

HeLa = test: Cytotoxicity against human HeLa cells; type: cell-based
Escherichia coli [2] = test: Inhibition of multidrug resistance efflux pump in Escherichia coli assessed as concentration required to reduce levofloxacin MIC by 4-fold by checkerboard assay
Escherichia coli [3] = test: Inhibition of multidrug resistance efflux pump in wild-type Escherichia coli AB1157 assessed as concentration required to reduce piperacillin MIC by 4-fold by checkerboard assay
[4] = Metabolic stability in mouse liver microsomes assessed as compound remaining at 25 uM after 60 mins by HPLC analysis in presence of NADPH; type: ADME; details: read-out: Stability
Outline: (§1)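 Human or mouse liver microsomes at 0.5 mg/mL in 100 mM potassium phosphate pH 7.4 with 3 mM MgCl2, test compound 25 µM final, with or without (control) 2 mM NADPH; 37 °C for one hour, then stopped with equal volume acetonitrile containing 0.1% trifluoroacetic acid. Value: peak area with NADPH relative to no-NADPH control, as percent remaining.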

[5] = Metabolic stability in human liver microsomes assessed as compound remaining at 25 uM after 60 mins by HPLC analysis in presence of NADPH; type: ADME; details: read-out: Stability; outline: as §1
Escherichia coli [6] = test: Antibacterial activity against Escherichia coli at 100 uM; type: functional, organism-based
Escherichia coli [7] = test: Inhibition of lactose permease in Escherichia coli HN1157 assessed as [3H]TMG accumulation up to 20 uM relative to control
Outline: (§2)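 Proton motive force probed in E. coli HN1157 by LacY permease-mediated accumulation of [methyl-3H] thiogalactopyranoside (stock 1 mCi/ml, 7 Ci/mmol), compounds tested at concentrations up to 20 µM.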

Escherichia coli [8] = test: Effect on outer membrane permeability in AcrAB-deficient Escherichia coli HN1159 assessed as influx of nitrocefin at 20 uM; type: functional
Escherichia coli [9] = test: Inhibition of lactose permease-dependent [3H]TMG uptake in Escherichia coli HN1157 up to 20 uM; outline: as §2
[10] = Inhibition of mouse liver microsome CYP3A4 at 3 uM after 10 mins by luminescence assay; type: ADME; details: microsomes
Escherichia coli [11] = test: Antibacterial activity against TolC-deficient Escherichia coli AB1157; type: functional
Outline: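 MIC determined following CLSI guidelines, with modifications from the authors' earlier work, in the TolC-deficient mutant of E. coli AB1157.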

Escherichia coli [12] = test: Antibacterial activity against wild-type Escherichia coli AB1157; type: functional
Outline: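 MIC determined according to CLSI guidelines, with modifications described in earlier work.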

Escherichia coli [13] = test: Inhibition of lactose permease in Escherichia coli HN1157 assessed as [3H]TMG accumulation up to 100 uM relative to control
Escherichia coli [14] = test: Effect on outer membrane permeability in AcrAB-deficient Escherichia coli HN1159 assessed as influx of nitrocefin at 20 ug/ml; type: functional
Enterobacteriaceae = test: Antimicrobial activity against Enterobacteriaceae; type: functional

SMILES	solubility kinetic [1]	CC50 (HeLa)	INH (Escherichia coli [2])	INH (Escherichia coli [3])	remaining at 1 h, 25 µM [4]	remaining at 1 h, 25 µM [5]	Activity (Escherichia coli [6])	[3H]TMG accumulation relative to control (Escherichia coli [7])	Activity (Escherichia coli [8])	inhibition (Escherichia coli [9])	inhibition (INH) [10]	MIC (Escherichia coli [11])	MIC (Escherichia coli [12])	inhibition (Escherichia coli [13])	Activity (Escherichia coli [14])	MIC (Enterobacteriaceae)
C=CC(=O)Nc1ccc(CCSc2nc(N3CC(C)OC(C)C3)c3c(c2C#N)CC(C)(C)OC3)cc1 (configuration not stated)	25 µM (≈ 12.7 µg/mL)	62.4 µM	0.1 µM	0.05 µM	49%	100%	inactive	99%	89%	inactive	–	–	–	–	–	–
CC1CN(c2nc(SCCc3ccc(NC(=O)OC(C)(C)C)cc3)c(C#N)c3c2COC(C)(C)C3)CC(C)O1 (configuration not stated)	100 µM (≈ 55.3 µg/mL)	> 100 µM	0.8 µM	0.4 µM	66%	59%	inactive	–	99%	inactive	0%	–	–	–	–	–
CCN1CCN(C(=O)N[C@@H](C(=O)N[C@@H]2C(=O)N3[C@@H]2SC(C)(C)[C@@H]3C(=O)O)c2ccccc2)C(=O)C1=O [PIPERACILLIN]	–	–	–	–	–	–	–	–	–	–	–	0.125 µM (≈ 0.0647 µg/mL)	4 µM (≈ 2.07 µg/mL)	–	–	–
N#CC(C#N)=NNc1cccc(Cl)c1	–	–	–	–	–	–	–	–	–	–	–	–	–	3%	–	–
CC1CN(c2nc(SCCc3ccc(NC(=N)N)cc3)c(C#N)c3c2COC(C)(C)C3)CC(C)O1 (configuration not stated)	100 µM (≈ 49.5 µg/mL)	12 µM	0.8 µM	0.8 µM	90%	90%	inactive	86%	–	inactive	9%	–	–	–	–	–
CC(C)C[C@@H]1NC(=O)[C@@H](Cc2ccccc2)NC(=O)[C@H](CCN)NC(=O)[C@@H](NC(=O)[C@H](CCN)NC(=O)[C@@H](N)[C@@H](C)O)CCNC(=O)[C@H]([C@@H](C)O)NC(=O)[C@H](CCN)NC(=O)[C@H](CCN)NC1=O [POLYMYXIN B NONAPEPTIDE] (H-T[Dab][Dab][Dab][dF]L[Dab][Dab]T; lactam 3-C)	–	–	–	–	–	–	–	–	–	–	–	–	–	–	162%	–
C[C@H]1COc2c(N3CCN(C)CC3)c(F)cc3c(=O)c(C(=O)O)cn1c23 [LEVOFLOXACIN]	–	–	–	–	–	–	–	–	–	–	–	0.016 µM (≈ 0.00578 µg/mL)	0.063 µM (≈ 0.0228 µg/mL)	–	–	–
COCCN1CCN(c2nc(SCCc3ccccc3)c(C#N)c3c2COC(C)(C)C3)CC1	50 µM (≈ 23.3 µg/mL)	34.2 µM	6.3 µM	0.4 µM	0%	0%	inactive	–	–	–	18%	–	–	–	–	–
COCCN1CCN(c2nc(SCCc3ccccn3)c(C#N)c3c2COC(C)(C)C3)CC1	≥ 100 µM	> 100 µM	12.5 µM	3.1 µM	3%	0%	inactive	–	–	–	14%	–	–	–	–	–
COc1cccc(CCSc2nc(N3CCOCC3)c3c(c2C#N)CC(C)(C)OC3)c1	50 µM (≈ 22 µg/mL)	> 100 µM	2.4 µM	1.6 µM	0%	8%	inactive	99%	94%	inactive	29%	–	–	–	–	–
CC1(C)Cc2c(C#N)c(SCc3ccccc3)nc(N3CCOCC3)c2CO1	–	–	> 100 µM	> 100 µM	–	–	inactive	–	–	inactive	–	–	–	–	–	–
COCCN1CCN(c2nc(SCCc3ccc(OC)c(OC)c3)c(C#N)c3c2COC(C)(C)C3)CC1	≥ 100 µM	38.8 µM	1.6 µM	0.4 µM	13%	20%	inactive	100%	100%	inactive	48%	–	–	–	–	–
CC1CN(c2nc(SCCc3ccc(N)cc3)c(C#N)c3c2COC(C)(C)C3)CC(C)O1 (configuration not stated)	12 µM (≈ 5.43 µg/mL)	52.2 µM	0.8 µM	0.8 µM	72%	76%	inactive	100%	102%	inactive	59%	–	–	–	–	–
CC1(C)Cc2c(C#N)c(SCCc3ccccc3)nc(N3CCOCC3)c2CO1	12 µM (≈ 4.91 µg/mL)	> 100 µM	3.1 µM	3.1 µM	0%	0%	inactive	102%	90%	inactive	–	–	–	–	–	≥ 100 µM
CC1CN(c2nc(SCCc3ccc(NC(=O)C(F)(F)F)cc3)c(C#N)c3c2COC(C)(C)C3)CC(C)O1 (configuration not stated)	12.5 µM (≈ 6.86 µg/mL)	64 µM	1.6 µM	1.6 µM	0%	90%	inactive	–	–	–	66%	–	–	–	–	–
CC(=O)Nc1ccc(CCSc2nc(N3CC(C)OC(C)C3)c3c(c2C#N)CC(C)(C)OC3)cc1 (configuration not stated)	50 µM (≈ 24.7 µg/mL)	60.5 µM	0.1 µM	0.1 µM	0%	37%	inactive	97%	100%	inactive	61%	–	–	–	–	–
CC1CN(c2nc(SCCc3cccc(F)c3)c(C#N)c3c2COC(C)(C)C3)CC(C)O1 (configuration not stated)	–	> 100 µM	1.6 µM	1.6 µM	–	–	inactive	103%	99%	inactive	–	–	–	–	–	–
CC1CN(c2nc(SCCc3cccnc3)c(C#N)c3c2COC(C)(C)C3)CC(C)O1 (configuration not stated)	≥ 100 µM	42.6 µM	12.5 µM	3.1 µM	19%	53%	inactive	–	86%	inactive	0%	–	–	–	–	–
COc1cccc(CCSc2nc(N3CC(C)OC(C)C3)c3c(c2C#N)CC(C)(C)OC3)c1 (configuration not stated)	–	> 100 µM	9.4 µM	1.6 µM	–	–	inactive	–	–	–	–	–	–	–	–	–
COc1ccc(CCSc2nc(N3CCOCC3)c3c(c2C#N)CC(C)(C)OC3)cc1OC	25 µM (≈ 11.7 µg/mL)	69.4 µM	1.3 µM	0.8 µM	5%	21%	inactive	–	–	–	49%	–	–	–	–	–
CC1(C)Cc2c(C#N)c(SCCc3cccnc3)nc(N3CCOCC3)c2CO1	–	> 100 µM	25 µM	3.1 µM	–	–	inactive	–	–	–	–	–	–	–	–	–
COCCN1CCN(c2nc(SCCc3ccc(OC)cc3)c(C#N)c3c2COC(C)(C)C3)CC1	≥ 100 µM	34.8 µM	6.3 µM	3.1 µM	17%	–	inactive	103%	94%	inactive	42%	–	–	–	–	–
